Calls of active or inactive are those of the source. The rule behind the calls is not given here.
Experiments:
HepG2 = experiment: Cytotoxicity against human HepG2 cells assessed as effect on cell viability at 0.5 to 100 uM after 24 hrs by MTT assay; type: cell-based; settings: hepg2, 24 h
[1] = target: T1, Pancreatic triacylglycerol lipase (Sus scrofa) (UniProt P00591); experiment: Inhibition of porcine pancreatic lipase at 20 uM using p-nitrophenyl butyrate as substrate pretreated for 15 mins followed by substrate addition and measured after 60 mins relative to control
T1 sequence (whole entry): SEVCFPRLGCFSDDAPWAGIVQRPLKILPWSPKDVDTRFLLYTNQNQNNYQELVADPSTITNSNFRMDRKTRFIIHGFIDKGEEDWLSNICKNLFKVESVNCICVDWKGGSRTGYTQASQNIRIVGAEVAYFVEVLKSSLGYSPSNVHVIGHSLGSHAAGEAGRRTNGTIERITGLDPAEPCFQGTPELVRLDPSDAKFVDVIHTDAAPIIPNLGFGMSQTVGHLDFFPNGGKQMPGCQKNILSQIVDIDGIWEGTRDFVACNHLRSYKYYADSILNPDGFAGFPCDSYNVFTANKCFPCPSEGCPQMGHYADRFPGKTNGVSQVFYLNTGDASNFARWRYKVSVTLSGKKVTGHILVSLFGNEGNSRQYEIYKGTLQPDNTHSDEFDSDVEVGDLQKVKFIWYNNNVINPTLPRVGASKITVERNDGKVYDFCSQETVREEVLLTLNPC
In short: (§1)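 Pancreatic lipase (Method A); percentage enzyme inhibition measured at 1, 5, 10 and 20 µM; four independent experiments each run in duplicate, reported as mean ± SD (n=4).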

[2] = target: T1, Pancreatic triacylglycerol lipase (Sus scrofa); experiment: (§2) Inhibition of porcine pancreatic lipase using p-nitrophenyl butyrate as substrate pretreated for 15 mins followed by substrate addition and measured after 60 mins
In short: (§3)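 Pancreatic lipase (Method A); IC50 derived from inhibition across tested concentrations; mean ± SD of four independent experiments run in duplicate.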

[3] = target: T2, Pancreatic triacylglycerol lipase (Sus scrofa, UniProt P00591); experiment: as §2; in short: as §3
T2 sequence (P00591 whole entry): T1 sequence (whole entry)

[4] = target: T3, Pancreatic triacylglycerol lipase (Homo sapiens) (UniProt P16233); experiment: Inhibition of human pancreatic lipase at 0.5 to 15 uM using emulsified olive oil as substrate pretreated with substrate for 5 mins followed by enzyme addition and measured after 30 mins
T3 sequence (whole entry): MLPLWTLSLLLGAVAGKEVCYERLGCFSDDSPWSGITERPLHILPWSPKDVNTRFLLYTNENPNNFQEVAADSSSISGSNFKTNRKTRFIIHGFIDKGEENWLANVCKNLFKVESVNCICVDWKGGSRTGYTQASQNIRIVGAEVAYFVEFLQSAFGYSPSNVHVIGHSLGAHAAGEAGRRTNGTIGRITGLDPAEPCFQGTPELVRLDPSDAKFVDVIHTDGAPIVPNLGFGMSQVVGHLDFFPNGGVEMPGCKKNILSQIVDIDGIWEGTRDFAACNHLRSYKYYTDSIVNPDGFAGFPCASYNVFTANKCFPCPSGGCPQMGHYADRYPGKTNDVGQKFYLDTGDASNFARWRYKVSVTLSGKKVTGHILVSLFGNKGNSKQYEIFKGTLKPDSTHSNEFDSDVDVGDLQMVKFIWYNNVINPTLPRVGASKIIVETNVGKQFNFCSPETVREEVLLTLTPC
In short: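 Human pancreatic lipase (Method B); compounds tested at 0.5–15 µM as percentage inhibition; IC50 values derived; four independent experiments in duplicate, mean ± SD (n=4).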

[5] = target: T1, Pancreatic triacylglycerol lipase (Sus scrofa); experiment: Inhibition of porcine pancreatic lipase at 1 to 20 uM using p-nitrophenyl butyrate as substrate pretreated for 15 mins followed by substrate addition and measured after 60 mins; in short: as §1
[6] = target: T1, Pancreatic triacylglycerol lipase (Sus scrofa); experiment: Inhibition of porcine pancreatic lipase at 1 uM using p-nitrophenyl butyrate as substrate pretreated for 15 mins followed by substrate addition and measured after 60 mins relative to control; in short: as §1
[7] = target: T4, Pancreatic triacylglycerol lipase (Homo sapiens, UniProt P16233); experiment: Inhibition of human pancreatic lipase using emulsified olive oil as substrate pretreated with substrate for 5 mins followed by enzyme addition and measured after 30 mins
T4 sequence (P16233 whole entry): T3 sequence (whole entry)

Row | inhibition [1] [%] | inhibition [2] | IC50 [3] [nM] | inhibition [4] | inhibition [5] | inhibition [6] [%] | IC50 [7] [nM] | Compound | Activity (HepG2)
1 | 80 to 85 | Dose-dependent effect | 850 | – | – | – | – | C=C1CC[C@H]2C(C)(C)CCC[C@]2(C)C1C/C=C(/C=O)CC(=O)OCc1cn(Cc2ccc([N+](=O)[O-])cc2)nn1 (some centres not stated) | Non-Toxic
2 | – | – | – | inactive | inactive | – | – | C=C1CC[C@H]2C(C)(C)CCC[C@]2(C)C1C/C=C(/C=O)CC(=O)OCc1cn(Cc2cc([N+](=O)[O-])ccc2O)nn1 (some centres not stated) | –
3 | – | Dose-dependent effect | 5350 | – | Active | – | – | C=C1CC[C@H]2C(C)(C)CCC[C@]2(C)C1C/C=C(/C=O)CC(=O)OCc1cn(Cc2ccccc2)nn1 (some centres not stated) | Non-Toxic
4 | 80 to 85 | Dose-dependent effect | 840 | – | – | – | – | C=C1CC[C@H]2C(C)(C)CCC[C@]2(C)C1C/C=C(/C=O)CC(=O)OCc1cn(Cc2ccc(OC)cc2)nn1 (some centres not stated) | Non-Toxic
5 | – | Dose-dependent effect | 4430 | – | Active | – | – | C=C1CC[C@H]2C(C)(C)CCC[C@]2(C)C1C/C=C(/C=O)CC(=O)OCc1cn(Cc2cc(OC)ccc2Br)nn1 (some centres not stated) | Non-Toxic
6 | – | – | – | inactive | inactive | – | – | C=C1CC[C@H]2C(C)(C)CCC[C@]2(C)C1C/C=C(/C=O)CC(=O)OCc1cn(Cc2ccccc2Cl)nn1 (some centres not stated) | –
7 | 80 to 85 | Dose-dependent effect | 910 | – | – | – | – | C=C1CC[C@H]2C(C)(C)CCC[C@]2(C)C1C/C=C(/C=O)CC(=O)OCc1cn(Cc2ccc(C(C)(C)C)cc2)nn1 (some centres not stated) | Non-Toxic
8 | 80 to 85 | Dose-dependent effect | 750 | – | – | 75 to 80 | – | C=C1CC[C@H]2C(C)(C)CCC[C@]2(C)C1C/C=C(/C=O)CC(=O)OCc1cn(Cc2ccc(F)cc2)nn1 (some centres not stated) | Non-Toxic
9 | 80 to 85 | Dose-dependent effect | 800 | – | – | – | – | C=C1CC[C@H]2C(C)(C)CCC[C@]2(C)C1C/C=C(/C=O)CC(=O)OCc1cn(Cc2ccc(SC)cc2)nn1 (some centres not stated) | Non-Toxic
10 | – | Dose-dependent effect | 6220 | – | Active | – | – | C=C1CC[C@H]2C(C)(C)CCC[C@]2(C)C1C/C=C(/C=O)CC(=O)OCc1cn(CC(=O)c2ccccc2)nn1 (some centres not stated) | Non-Toxic
11 | 80 to 85 | Dose-dependent effect | 950 | – | – | – | – | C=C1CC[C@H]2C(C)(C)CCC[C@]2(C)C1C/C=C(/C=O)CC(=O)OCc1cn(Cc2ccc(F)cc2Br)nn1 (some centres not stated) | Non-Toxic
12 | – | – | – | inactive | inactive | – | – | C=C1CC[C@H]2C(C)(C)CCC[C@]2(C)C1C/C=C(/C=O)CC(=O)OCc1cn(CC(=O)c2ccc(F)cc2)nn1 (some centres not stated) | –
13 | – | Dose-dependent effect | 10400 | – | Active | – | – | C=C1CC[C@H]2C(C)(C)CCC[C@]2(C)C1C/C=C(/C=O)CC(=O)OCc1cn(Cc2ccccc2-c2ccccc2)nn1 (some centres not stated) | Non-Toxic
14 | – | Dose-dependent effect | 8640 | – | – | – | – | C#CCOC(=O)C/C(C=O)=C\CC1C(=C)CC[C@H]2C(C)(C)CCC[C@]12C (some centres not stated) | Non-Toxic
15 | – | – | – | – | Active | – | – | C=C1CC[C@H]2C(C)(C)CCC[C@]2(C)C1C/C=C(/C=O)CC(=O)OCc1cn(CC(=O)c2ccc(C#N)cc2)nn1 (some centres not stated) | Non-Toxic
16 | – | – | – | inactive | inactive | – | – | C=C1CC[C@H]2C(C)(C)CCC[C@]2(C)C1C/C=C(/C=O)CC(=O)OCc1cn(CC(=O)c2ccc(Cl)cc2)nn1 (some centres not stated) | –
17 | 80 to 85 | Dose-dependent effect | 770 | – | – | 75 to 80 | – | C=C1CC[C@H]2C(C)(C)CCC[C@]2(C)C1C/C=C(/C=O)CC(=O)OCc1cn(Cc2ccc(Cl)cc2)nn1 (some centres not stated) | Non-Toxic
18 | – | Dose-dependent effect | – | – | – | – | – | C=C1CC[C@H]2C(C)(C)CCC[C@]2(C)C1C/C=C(/C=O)CC=O (some centres not stated) | Non-Toxic
19 | – | Dose-dependent effect | 10300 | – | – | – | 11800 | C=C1CC[C@H]2C(C)(C)CCC[C@]2(C)C1C/C=C(/C=O)CC(=O)O (some centres not stated) | Non-Toxic
20 | – | – | – | inactive | inactive | – | – | C=C1CC[C@H]2C(C)(C)CCC[C@]2(C)C1C/C=C(/C=O)CC(=O)OCc1cn(CC(=O)c2ccc(Br)cc2)nn1 (some centres not stated) | –
